The subject of data set [1] is Mus musculus. As to the kind of experiment: Toxicity in HBV infected transgenic 1.3.32 mouse assessed as weight loss at 7.9 to 25 mg/kg, po qd for 14 days. Type of data set: organism-based. Set-up: dose 7.9-25 mg/kg, route oral. The note with it: in vivo, 336 h. Summed up:
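HBV-transgenic mice (strain 1.3.32), 10 per group, randomised; oral gavage once daily for 14 days at 25 or 7.9 mg/kg in NMP:Solutol HS15/saline vehicle; vehicle-only group. Weighed before the first dose and after 3 days; observed one hour after each dose. Tail-vein blood taken before dosing, at day 7 and at day 14 necropsy, each 3 h post-dose, for serum chemistry.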

Data set [2] concerns Mus musculus. In words: Acute toxicity in CL57BL/6 mouse assessed as effect on mean platelet volume at 25 mg/kg, iv administered as single dose after 24 hrs. The note with it: in vivo. Set-up: dose 25 mg/kg, route intravenous. Type of data set: organism-based. Summed up:
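Female C57BL/6 mice, four per group, randomized, each given one tail-vein injection of a 2 mg/mL solution in 1:1 NMP:Solutol HS15 diluted with saline; a vehicle-only group served as control. Mice were watched closely for the first hour and sacrificed at 24 h with necropsy. Whole blood was taken for complete blood counts on an automated haematology analyser.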

In another data set the test system is Hepatitis B virus. In words: Antiviral activity against wild-type Hepatitis B virus infected in human HepG2 cells assessed as inhibition of HBsAg secretion by ELISA. Type of data set: functional, organism-based. (In general: ELISA stands for enzyme-linked immunosorbent assay.)

Molecules are shown by their SMILES.

As usually defined, the EC50 is the concentration that produces a half-maximal response. As for `Fc1cccc(Cl)c1C1CC(c2ccc(Cl)cc2)Nc2ncnn21` (racemic), the Activity result with Mus musculus [1] and with Mus musculus [2] was “Non-toxic” each time. In addition, the EC50 in the data set on Hepatitis B virus amounted to 8.4 µM.

The values are drawn from ChEMBL document CHEMBL1811844, “Design, synthesis, and biological evaluation of triazolo-pyrimidine derivatives as novel inhibitors of hepatitis B virus surface antigen (HBsAg) secretion” (J Med Chem, 2011).
